Results: ChEMBL document CHEMBL1127380, “(4-[18F]fluoro-3-iodobenzyl)guanidine, a potential MIBG analogue for positron emission tomography” (J Med Chem, 1994)
Values belong to the compound of their own block, whether it stands above or below them.

Tests used:
Mus musculus [1] = species on record: Mus musculus; experiment: Tissue distribution expressed as percentage injected dose per gram of tissue in normal mice adrenals after 1 hour; type: ADME, organism-based, Adrenal gland; settings: in vivo
In short: (§1)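 Normal BALB/c mice, 26–29 g, given 4 μCi of the nca 18F tracer via tail vein. Groups killed with halothane at 1, 2 or 4 h post-injection. Tissues washed in saline, blot-dried, weighed and γ-counted for ¹⁸F. Values are mean ± SD as % ID/g; n = 10 at 1 and 2 h, n = 5 at 4 h.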

Mus musculus [2] = species on record: Mus musculus; experiment: tissue distribution expressed as percentage injected dose per gram of tissue in normal mice heart after 1 hour; type: ADME, organism-based; settings: in vivo
Mus musculus [3] = species on record: Mus musculus; experiment: Tissue distribution expressed as percentage injected dose per gram of tissue in normal mice adrenals after 4 hour; type: ADME, organism-based, Adrenal gland; settings: in vivo; in short: as §1
Mus musculus [4] = species on record: Mus musculus; experiment: Tissue distribution expressed as percentage injected dose per gram of tissue in normal mice heart after 4 hour; type: ADME, organism-based; settings: in vivo; in short: as §1
Mus musculus [5] = species on record: Mus musculus; experiment: Tissue distribution expressed as percentage injected dose per gram of tissue in normal mice large intestine after 4 hour; type: ADME, organism-based; settings: in vivo; in short: as §1
Mus musculus [6] = species on record: Mus musculus; experiment: Tissue distribution expressed as percentage injected dose per gram of tissue in normal mice bone after 4 hour; type: ADME, organism-based, Bone element; settings: in vivo; in short: as §1
Mus musculus [7] = species on record: Mus musculus; experiment: Tissue distribution expressed as percentage injected dose per gram of tissue in normal mice brain after 4 hour; type: ADME, organism-based; settings: in vivo; in short: as §1
Mus musculus [8] = species on record: Mus musculus; experiment: Tissue distribution expressed as percentage injected dose per gram of tissue in normal mice heart after 1 hour; type: ADME, organism-based; settings: in vivo; in short: as §1
Mus musculus [9] = species on record: Mus musculus; experiment: Tissue distribution expressed as percentage injected dose per gram of tissue in normal mice brain after 2 hour; type: ADME, organism-based; settings: in vivo; in short: as §1
Mus musculus [10] = species on record: Mus musculus; experiment: Tissue distribution expressed as percentage injected dose per gram of tissue in normal mice muscle after 4 hour; type: ADME, organism-based; settings: in vivo; in short: as §1
Mus musculus [11] = species on record: Mus musculus; experiment: Tissue distribution expressed as percentage injected dose per gram of tissue in normal mice thyroid after 2 hour; type: ADME, organism-based, Thyroid gland; settings: in vivo; in short: as §1
Mus musculus [12] = species on record: Mus musculus; experiment: Tissue distribution expressed as percentage injected dose per gram of tissue in normal mice lungs after 4 hour; type: ADME, organism-based, Lung; settings: in vivo; in short: as §1
Mus musculus [13] = species on record: Mus musculus; experiment: Tissue distribution expressed as percentage injected dose per gram of tissue in normal mice heart after 2 hour; type: ADME, organism-based; settings: in vivo; in short: as §1
Mus musculus [14] = species on record: Mus musculus; experiment: Tissue distribution expressed as percentage injected dose per gram of tissue in normal mice lungs after 1 hour; type: ADME, organism-based, Lung; settings: in vivo; in short: as §1
Mus musculus [15] = species on record: Mus musculus; experiment: Tissue distribution expressed as percentage injected dose per gram of tissue in normal mice lungs after 2 hour; type: ADME, organism-based, Lung; settings: in vivo; in short: as §1
Mus musculus [16] = species on record: Mus musculus; experiment: Tissue distribution expressed as percentage injected dose per gram of tissue in normal mice small intestine after 1 hour; type: ADME, organism-based; settings: in vivo; in short: as §1
Mus musculus [17] = species on record: Mus musculus; experiment: Tissue distribution expressed as percentage injected dose per gram of tissue in normal mice spleen after 4 hour; type: ADME, organism-based; settings: in vivo; in short: as §1
Mus musculus [18] = species on record: Mus musculus; experiment: Tissue distribution expressed as percentage injected dose per gram of tissue in normal mice bone after 2 hour; type: ADME, organism-based, Bone element; settings: in vivo; in short: as §1
Mus musculus [19] = species on record: Mus musculus; experiment: Tissue distribution expressed as percentage injected dose per gram of tissue in normal mice small intestine after 4 hour; type: ADME, organism-based; settings: in vivo; in short: as §1
Mus musculus [20] = species on record: Mus musculus; experiment: Tissue distribution expressed as percentage injected dose per gram of tissue in normal mice muscle after 2 hour; type: ADME, organism-based; settings: in vivo; in short: as §1
Mus musculus [21] = species on record: Mus musculus; experiment: Tissue distribution expressed as percentage injected dose per gram of tissue in normal mice thyroid after 4 hour; type: ADME, organism-based, Thyroid gland; settings: in vivo; in short: as §1
Mus musculus [22] = species on record: Mus musculus; experiment: Tissue distribution expressed as percentage injected dose per gram of tissue in normal mice bone after 1 hour; type: ADME, organism-based, Bone element; settings: in vivo; in short: as §1
Mus musculus [23] = species on record: Mus musculus; experiment: Tissue distribution expressed as percentage injected dose per gram of tissue in normal mice liver after 2 hour; type: ADME, organism-based; settings: in vivo; in short: as §1
Mus musculus [24] = species on record: Mus musculus; experiment: Tissue distribution expressed as percentage injected dose per gram of tissue in normal mice stomach after 4 hour; type: ADME, organism-based; settings: in vivo; in short: as §1
Mus musculus [25] = species on record: Mus musculus; experiment: Tissue distribution expressed as percentage injected dose per gram of tissue in normal mice thyroid after 1 hour; type: ADME, organism-based, Thyroid gland; settings: in vivo; in short: as §1
Mus musculus [26] = species on record: Mus musculus; experiment: Tissue distribution expressed as percentage injected dose per gram of tissue in normal mice kidney after 4 hour; type: ADME, organism-based; settings: in vivo; in short: as §1
Mus musculus [27] = species on record: Mus musculus; experiment: Tissue distribution expressed as percentage injected dose per gram of tissue in normal mice blood after 4 hour; type: ADME, organism-based; settings: in vivo; in short: as §1
Mus musculus [28] = species on record: Mus musculus; experiment: Tissue distribution expressed as percentage injected dose per gram of tissue in normal mice liver after 4 hour; type: ADME, organism-based; settings: in vivo; in short: as §1
Mus musculus [29] = species on record: Mus musculus; experiment: Tissue distribution expressed as percentage injected dose per gram of tissue in normal mice muscle after 1 hour; type: ADME, organism-based; settings: in vivo; in short: as §1
Mus musculus [30] = species on record: Mus musculus; experiment: Tissue distribution expressed as percentage injected dose per gram of tissue in normal mice blood after 2 hour; type: ADME, organism-based; settings: in vivo; in short: as §1
Mus musculus [31] = species on record: Mus musculus; experiment: Tissue distribution expressed as percentage injected dose per gram of tissue in normal mice large intestine after 1 hour; type: ADME, organism-based; settings: in vivo; in short: as §1
Mus musculus [32] = species on record: Mus musculus; experiment: Tissue distribution expressed as percentage injected dose per gram of tissue in normal mice adrenals after 2 hour; type: ADME, organism-based, Adrenal gland; settings: in vivo; in short: as §1
Mus musculus [33] = species on record: Mus musculus; experiment: Tissue distribution expressed as percentage injected dose per gram of tissue in normal mice spleen after 1 hour; type: ADME, organism-based; settings: in vivo; in short: as §1
Mus musculus [34] = species on record: Mus musculus; experiment: Tissue distribution expressed as percentage injected dose per gram of tissue in normal mice spleen after 2 hour; type: ADME, organism-based; settings: in vivo; in short: as §1
Mus musculus [35] = species on record: Mus musculus; experiment: Tissue distribution expressed as percentage injected dose per gram of tissue in normal mice kidney after 1 hour; type: ADME, organism-based; settings: in vivo; in short: as §1
SK-N-SH = experiment: The compound was tested for the concentration of inhibition by unlabelled analogues to SK-N-SH human neuroblastoma cells; type: functional, cell-based
In short: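 SK-N-SH neuroblastoma cells, 4 × 10⁵/well, with about 1 μCi 18F-labelled tracer or 0.1 μCi nca [¹²⁵I]MIBG plus graded concentrations of unlabelled benzylguanidines, in triplicate; 2 h at 37 °C. Nonspecific binding: 1 μM desipramine preincubation, 30 min. Cells washed twice in PBS, lysed in 0.5 N NaOH, γ-counted. Specific binding as % of control plotted against inhibitor concentration.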

Mus musculus [36] = species on record: Mus musculus; experiment: Tissue distribution expressed as percentage injected dose per gram of tissue in normal mice blood after 1 hour; type: ADME, organism-based; settings: in vivo; in short: as §1
Mus musculus [37] = species on record: Mus musculus; experiment: Tissue distribution expressed as percentage injected dose per gram of tissue in normal mice stomach after 1 hour; type: ADME, organism-based; settings: in vivo; in short: as §1
Mus musculus [38] = species on record: Mus musculus; experiment: Tissue distribution expressed as percentage injected dose per gram of tissue in normal mice large intestine after 2 hour; type: ADME, organism-based; settings: in vivo; in short: as §1
Mus musculus [39] = species on record: Mus musculus; experiment: Tissue distribution expressed as percentage injected dose per gram of tissue in normal mice brain after 1 hour; type: ADME, organism-based; settings: in vivo; in short: as §1
Mus musculus [40] = species on record: Mus musculus; experiment: Tissue distribution expressed as percentage injected dose per gram of tissue in normal mice liver after 1 hour; type: ADME, organism-based; settings: in vivo; in short: as §1
Mus musculus [41] = species on record: Mus musculus; experiment: Tissue distribution expressed as percentage injected dose per gram of tissue in normal mice kidney after 2 hour; type: ADME, organism-based; settings: in vivo; in short: as §1
Mus musculus [42] = species on record: Mus musculus; experiment: Tissue distribution expressed as percentage injected dose per gram of tissue in normal mice small intestine after 2 hour; type: ADME, organism-based; settings: in vivo; in short: as §1
Mus musculus [43] = species on record: Mus musculus; experiment: Tissue distribution expressed as percentage injected dose per gram of tissue in normal mice stomach after 2 hour; type: ADME, organism-based; settings: in vivo; in short: as §1

ID/g (Mus musculus [1]): 15.3%
ID/g (Mus musculus [2]): 9.7%
ID/g (Mus musculus [3]): 20.3%
ID/g (Mus musculus [4]): 5.9%
Structure (SMILES): N=C(N)NCc1ccc(F)cc1

ID/g (Mus musculus [5]): 3.8%
ID/g (Mus musculus [6]): 0.7%
ID/g (Mus musculus [7]): 0.2%
ID/g (Mus musculus [8]): 18.2%
ID/g (Mus musculus [9]): 0.1%
ID/g (Mus musculus [10]): 1.5%
ID/g (Mus musculus [11]): 1.9%
ID/g (Mus musculus [12]): 4%
ID/g (Mus musculus [13]): 19.5%
ID/g (Mus musculus [14]): 9.7%
ID/g (Mus musculus [15]): 5.5%
ID/g (Mus musculus [16]): 5.5%
ID/g (Mus musculus [17]): 3.2%
ID/g (Mus musculus [18]): 0.9%
ID/g (Mus musculus [19]): 3%
ID/g (Mus musculus [20]): 1.7%
ID/g (Mus musculus [1]): 21.3%
ID/g (Mus musculus [21]): 1.5%
ID/g (Mus musculus [22]): 1.1%
ID/g (Mus musculus [23]): 9.2%
ID/g (Mus musculus [24]): 1.9%
ID/g (Mus musculus [25]): 1.8%
ID/g (Mus musculus [26]): 1.9%
ID/g (Mus musculus [27]): 0.4%
ID/g (Mus musculus [28]): 6.8%
ID/g (Mus musculus [29]): 1.7%
ID/g (Mus musculus [3]): 19.7%
ID/g (Mus musculus [30]): 0.7%
ID/g (Mus musculus [31]): 3.8%
ID/g (Mus musculus [32]): 19.2%
ID/g (Mus musculus [33]): 3.8%
ID/g (Mus musculus [34]): 3.7%
ID/g (Mus musculus [35]): 2.6%
IC50 (SK-N-SH; Homo sapiens, SK-N-SH): 200 nM
IC50 (SK-N-SH; sk-n-sh): 200 nM
ID/g (Mus musculus [36]): 0.9%
ID/g (Mus musculus [4]): 18.3%
ID/g (Mus musculus [37]): 3%
ID/g (Mus musculus [38]): 4.5%
ID/g (Mus musculus [39]): 0.1%
ID/g (Mus musculus [40]): 10.5%
ID/g (Mus musculus [41]): 2.3%
ID/g (Mus musculus [42]): 4.3%
ID/g (Mus musculus [43]): 2.4%
Structure (SMILES): N=C(N)NCc1ccc(F)c(I)c1

ID/g (Mus musculus [8]): 21%
ID/g (Mus musculus [1]): 13.9%
ID/g (Mus musculus [3]): 23.8%
ID/g (Mus musculus [4]): 10.5%
Structure (SMILES): N=C(N)NCc1cccc(F)c1 [M-FLUOROBENZYLGUANIDINE]
